Measurements taken from ChEMBL document CHEMBL3588747, “Virtual High-Throughput Screening To Identify Novel Activin Antagonists” (J Med Chem, 2015).
Active and inactive are the calls of the source. The rule behind the calls is not given here.

Legend:
[1] = Cytotoxicity against mouse LbetaT2 cells assessed as reduction in cell viability at 100 uM after 24 hrs by MTT assay; assay type: functional
Procedure, shortened: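 LβT2 gonadotrope cells seeded 5 × 10^4/well, grown 24 h in DMEM-F12 with 5% FBS and […] D-glucose, then exposed to compound at 10 or 100 µM in growth medium for 24 h. MTT added for a further 2–3 h; absorbance at 490 nm as viability.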

HepG2 = assay: […] in human HepG2 cells assessed as cell viability after 96 hrs by MTT assay; assay type: functional, cell-based; details: HepG2, 96 h
Procedure, shortened: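 HepG2 cells (5 × 10^4/well) treated with 1 nM activin A alone (DMSO solvent control) or with compound 1.6–200 µM or Fst288 0.5–8 nM, 96 h at 37 °C in DMEM with 0.2% FBS, pyruvate, glutamine. MTT added 0.5–1 h for viability as reversal of activin-induced apoptosis; IC50 from sigmoidal variable-slope fit; means ± SD.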

Inhibin beta A chain = biological target: T1, Inhibin beta A chain (Mus musculus, UniProt Q04998); assay: Antagonist activity at activin A in mouse LbetaT2 cells transfected with -338 promoter region of FSHbeta gene conjugated to luciferase reporter assessed as inhibition of FSHbeta promoter activation by luciferase assay; assay type: cell-based
T1 sequence (Q04998 whole entry): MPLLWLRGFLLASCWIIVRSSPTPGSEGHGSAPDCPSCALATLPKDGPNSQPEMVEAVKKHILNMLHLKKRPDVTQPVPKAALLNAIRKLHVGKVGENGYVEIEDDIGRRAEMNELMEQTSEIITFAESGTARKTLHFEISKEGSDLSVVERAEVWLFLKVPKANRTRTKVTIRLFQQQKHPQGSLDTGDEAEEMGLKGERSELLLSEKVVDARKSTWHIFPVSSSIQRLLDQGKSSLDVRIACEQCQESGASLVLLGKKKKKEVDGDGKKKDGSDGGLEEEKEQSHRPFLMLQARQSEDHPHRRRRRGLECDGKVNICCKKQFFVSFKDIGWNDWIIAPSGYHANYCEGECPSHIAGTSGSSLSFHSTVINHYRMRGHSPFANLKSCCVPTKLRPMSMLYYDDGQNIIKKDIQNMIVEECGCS
Procedure, shortened: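 −338FSHβ-Luc stably transfected LβT2 cells, 5 × 10^4 cells/well, plated 24 h, then given activin A (0.2 nM) with compound at 0.4–100 µM (in DMSO) or Fst288 0.05–4 nM as control, 6 h at 37 °C in serum-free, phenol red-free DMEM-F12. Cells lysed, luciferase activity read; IC50 from sigmoidal variable-slope fit; means ± SD.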

[2] = Solubility of the compound in cell growth medium up to 200 uM after 24 hrs by upright light microscopy; assay type: physicochemical
Procedure, shortened: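 Compound from 50 mM DMSO stock diluted to 200 µM final in DMEM-F12 with 5% FBS, 1% penicillin/streptomycin, […] D-glucose, held 24 h; precipitate checked visually under upright light microscope.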

[3] = biological target: T2, Inhibin beta A chain (Mus musculus) (UniProt Q04998); assay: Inhibition of activin A stimulated 4 day old CD1 mouse ovarian cell proliferation at 200 uM for 4 days by BrdU assay
T2 sequence (whole entry): T1 sequence (Q04998 whole entry)
Procedure, shortened: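 Ovaries from 4-day-old CD1 mice cultured on membrane inserts in DMEM/F12 with 0.03% BSA with 1 nM activin A plus compound at 200 µM (DMSO control; Fst288 4 nM or inhibin A 8 nM references) for 4 days, then 10 µM BrdU for 24 h. Genomic DNA (150 ng) denatured, dot-blotted, probed with anti-BrdU, ECL, densitometry; three independent experiments; ANOVA/Tukey.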

Mus musculus [4] = assay: Toxicity in ovariectomized CD1 mouse assessed as change in behavior at 60 mg/kg, sc twice daily for 2 days; assay type: organism-based; details: in vivo, 48 h
Procedure, shortened: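 Ovariectomized 12-week-old CD1 mice given subcutaneous compound twice daily for 2 days (4 doses); behaviour observed after injection.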

Mus musculus [5] = assay: Toxicity in ovariectomized CD1 mouse assessed as liver and kidney histopathology at 60 mg/kg, sc twice daily for 2 days; assay type: organism-based; details: in vivo, 48 h
Procedure, shortened: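 Ovariectomized CD1 mice given vehicle or 60 mg/kg subcutaneously, 4 doses over 2 days; kidney and liver fixed in Modified Davidson's fixative 5 days at 4 °C, paraffin-embedded, H&E stained for histopathology.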

Mus musculus [6] = assay: Inhibition of activin - stimulated serum FSH level in ovariectomized CD1 mouse at 30 mg/kg, sc by ELISA (reference value: 100%); assay type: functional
Procedure, shortened: (§1)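 Ovariectomized 12-week-old CD1 mice dosed subcutaneously twice daily for 2 days (4 doses); vehicle TBS or DMSO; Fst288 200 µg/kg for 3 doses as reference. Serum then collected, stored −20 °C, FSH measured by ELISA (sensitivity 0.35 mIU/mL, read 450 nm); vehicle mean set to 100%. 5–7 mice per group, 10 controls; one-way ANOVA with Tukey.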

[7] = biological target: T3, Inhibin beta A chain (Homo sapiens) (UniProt P08476); assay: Inhibition of interaction of activin A (unknown origin)/ActRIIA-ECD complex with ALK4-ECD-Fc after 120 secs by competitive binding/ Blitz binding assay
T3 sequence (whole entry): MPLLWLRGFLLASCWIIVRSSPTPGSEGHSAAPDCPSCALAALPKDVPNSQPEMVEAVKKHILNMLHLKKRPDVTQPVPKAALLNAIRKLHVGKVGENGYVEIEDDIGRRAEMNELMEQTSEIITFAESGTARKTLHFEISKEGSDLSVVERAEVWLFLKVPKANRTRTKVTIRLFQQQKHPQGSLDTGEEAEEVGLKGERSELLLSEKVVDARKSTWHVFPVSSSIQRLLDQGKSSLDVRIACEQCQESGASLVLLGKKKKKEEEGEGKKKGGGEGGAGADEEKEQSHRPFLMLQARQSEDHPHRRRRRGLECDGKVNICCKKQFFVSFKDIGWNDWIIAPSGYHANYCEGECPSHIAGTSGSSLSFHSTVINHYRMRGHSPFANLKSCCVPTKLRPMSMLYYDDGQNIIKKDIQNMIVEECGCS
Procedure, shortened: (§2)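 ALK4-ECD-Fc (50 ng/mL) captured on a protein A biosensor for 120 s, then dipped into activin A/ActRIIA-ECD premixed 1:2 molar, 1.6 µM final in PBS, with solvent or compound at 0.4, 1.6, 6.25 or 25 µM; 120 s association, 120 s dissociation in PBS; wavelength shift monitored by Blitz.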

Mus musculus [8] = assay: Inhibition of activin - stimulated serum FSH level in ovariectomized CD1 mouse at 60 mg/kg, sc by ELISA (reference value: 100%); assay type: functional; procedure, shortened: as §1
[9] = biological target: T4, Growth/differentiation factor 8 (Mus musculus, UniProt O08689); assay: Antagonist activity at myostatin in mouse LbetaT2 cells transfected with -338 promoter region of FSHbeta gene conjugated to luciferase reporter assessed as inhibition of FSHbeta promoter activation by luciferase assay; assay type: cell-based
T4 sequence (O08689 whole entry): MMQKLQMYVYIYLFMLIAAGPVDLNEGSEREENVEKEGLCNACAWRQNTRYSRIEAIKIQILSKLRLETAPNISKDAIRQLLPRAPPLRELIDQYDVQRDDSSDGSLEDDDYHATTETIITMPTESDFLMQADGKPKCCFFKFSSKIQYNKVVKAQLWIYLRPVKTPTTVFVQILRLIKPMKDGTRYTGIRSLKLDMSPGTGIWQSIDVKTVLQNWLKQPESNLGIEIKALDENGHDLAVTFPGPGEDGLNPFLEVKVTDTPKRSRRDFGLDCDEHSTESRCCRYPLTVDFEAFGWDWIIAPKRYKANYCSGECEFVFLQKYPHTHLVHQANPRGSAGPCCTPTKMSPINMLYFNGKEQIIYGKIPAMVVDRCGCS
Procedure, shortened: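 Stable −338FSHβ-Luc LβT2 cells were plated at 5 × 10^4/well. They were stimulated with myostatin (0.2 nM) plus DMSO solvent control, or with compound at 0.8–100 µM, for 6 h at 37 °C in serum-free, phenol red-free DMEM-F12. Cells were lysed for luciferase readout. Runs were in triplicate across three experiments, and IC50 came from a sigmoidal variable-slope fit, reported as mean ± SD.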

[10] = biological target: T3, Inhibin beta A chain (Homo sapiens); assay: Inhibition of interaction of activin A (unknown origin)/ActRIIA-ECD complex with ALK4-ECD-Fc at 25 uM after 120 secs by competitive binding/ Blitz binding assay; procedure, shortened: as §2
[11] = biological target: T3, Inhibin beta A chain (Homo sapiens); assay: Inhibition of interaction of activin A (unknown origin) with ActRIIA-ECD complex at 25 uM after 120 secs by competitive binding/ Blitz binding assay
Procedure, shortened: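 Protein A biosensor (Blitz, dip-and-read) loaded with ActRIIA-ECD-Fc; activin A at 1.6 µM final, with solvent or compound at 25 µM, 120 s association and 120 s dissociation in PBS; real-time wavelength shift recorded.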

[12] = biological target: Growth/differentiation factor 8 (Homo sapiens) (UniProt O14793); assay: Inhibition of interaction of myostatin (unknown origin)/ActRIIA-ECD complex with ALK4-ECD-Fc at 25 uM after 120 secs by competitive binding/ Blitz binding assay
Procedure, shortened: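 Blitz biolayer assay: ALK4-ECD-Fc (50 ng/mL) captured on protein A biosensor 120 s, exposed to myostatin/ActRIIA-ECD premixed 1:2 molar at 1.6 µM final in PBS with solvent or compound at 25 µM; 120 s association, 120 s dissociation; real-time wavelength shift.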

Mus musculus [13] = assay: Inhibition of activin - stimulated serum FSH level in ovariectomized CD1 mouse at 15 mg/kg, sc by ELISA (reference value: 100%); assay type: functional, organism-based; procedure, shortened: as §1

Structure (SMILES) | IC50 (HepG2) | IC50 (Inhibin beta A chain) | inhibition at 100 µM [1] | solubility [2] | further results
CCCn1ncc(CN2CCN(CCCc3ccccc3)[C@@H](CCO)C2)c1C |  | > 100 µM | < 20% | soluble | 
CC(C)(O)C#Cc1ccc(CN2CCC[C@@H](CCC(=O)N3CCOCC3)C2)s1 | 23.2 µM | 4.42 µM | < 20% | soluble | inhibition [3]: Active
O=C(NCc1ccccc1)c1nn(CCO)c2c1CN(C1CCCC1)CC2 |  | > 100 µM | < 20% | soluble | 
CCn1c(-c2cccnc2)nc2cc(NC(=O)COC)cc(C(=O)NCc3ccccc3)c21 | 12.1 µM | 3.67 µM | < 20% | soluble | Activity (Mus musculus [4]): Non-toxic; inhibition [3]: Active; Activity (Mus musculus [5]): Non-toxic; inhibition in vivo at 30 mg/kg (Mus musculus [6]): 70%; inhibition [7]: Dose-dependent effect; inhibition in vivo at 60 mg/kg (Mus musculus [8]): 70%; IC50 [9]: 47.9 µM; Activity [10]: Active; Activity [11]: inactive; Activity [12]: inactive; Activity (Mus musculus [13]): inactive
O=C(NCc1cccc(F)c1)[C@@H]1CCC(=O)N(CCCN2CCCC2=O)C1 |  | > 100 µM | < 20% | soluble | 
O=C(N[C@H](Cc1ccc2c(c1)OCO2)C(=O)N[C@@H](Cc1c[nH]c2ccccc12)C(=O)O)c1ccccc1 |  | > 100 µM | < 20% | soluble | 
Cc1n[nH]c(O)c1C(c1ccc(-c2ccccc2C(=O)O)o1)c1c(C)n[nH]c1O |  | > 100 µM | < 20% | soluble | 

Continued, in another order:

IC50 (HepG2) | IC50 (Inhibin beta A chain) | Structure (SMILES) | inhibition at 100 µM [1] | solubility [2] | further results
47.3 µM | 4.18 µM | COc1ccc(OC[C@@H](O)CN2CCC(O)CC2)c(CNCCc2cccnc2)c1 | < 20% | soluble | 
43.9 µM | 4.25 µM | Cn1cc(CN2C[C@H](OCc3cccnc3)CN(Cc3ccc(C#CC(C)(C)O)cc3)CC2=O)cn1 | < 20% | soluble | 
> 200 µM | 23.6 µM | O=C1CC[C@](CCC(=O)N2CCC([C@@H](O)c3cccnc3)CC2)(Cc2cccc3ccccc23)N1 | < 20% | soluble | 
 | > 100 µM | COc1cccc(CO[C@H]2CN(CCc3ccccc3)C(=O)CN(C(=O)[C@@H]3CNC(=O)C3)C2)c1 | < 20% | soluble | 
